Here are results for 17 molecules from ChEMBL document CHEMBL3351675, “Novel benzenesulfonylureas containing thiophenylpyrazoline moiety as potential antidiabetic and anticancer agents” (Bioorg Med Chem Lett, 2014).

Data set [1] deals with Peroxisome proliferator-activated receptor gamma (Mus musculus) (UniProt P37238). In words: Transactivation of PPARgamma (mouse) expressed in 3T3-L1 cells incubated for 24 hrs by luciferase reporter gene assay relative to rosiglitazone.
Data set [2] relates to Rattus norvegicus. In words: Effect on body weight in Wistar rat model of streptozotocin-induced diabetes at 30 mg/kg, po measured over 15 days. The format is ADME, organism-based. The conditions noted are these: in vivo, 360 h. Also noted: dose 30 mg/kg, route oral.
Data set [3] concerns Rattus norvegicus. In words: Antidiabetic activity in overnight fasted Wistar rat assessed as reduction in plasma glucose level at 30 mg/kg, po by oral glucose tolerance test. The data set is classed as functional, organism-based. On the set-up: dose 30 mg/kg. The gist of the method: (§1)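 Normal Wistar rats were given a glucose load by the oral glucose tolerance method, and plasma glucose rise was followed after oral test dosing. Glibenclamide was the reference drug. Data are mean ± SEM of six observations versus control, analysed by one-way ANOVA with Dunnett test (p < 0.05, p < 0.01).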

In data set [4] the test system is Rattus norvegicus. In words: Antidiabetic activity in Wistar rat model of streptozotocin-induced diabetes assessed as reduction in plasma glucose level at 30 mg/kg, po and dosage repeated for 15 days by GOD-POD method. The data set is classed as functional, organism-based. On the set-up: dose 30 mg/kg.
In another data set the test system is 3T3-L1. In words: Increase in PPARgamma gene expression in mouse 3T3L1 cells at 10 uM incubated for 24 hrs by RT-PCR method. The data set is classed as functional.
Data set [5] deals with Rattus norvegicus. Nature of the data set: Increase in body weight in Wistar rat model of streptozotocin-induced diabetes at 30 mg/kg, po measured over 15 days. The conditions noted are these: in vivo, 360 h. The data set is classed as ADME, organism-based. Also noted: dose 30 mg/kg, route oral.
In data set [6] the test system is Rattus norvegicus. Nature of the data set: Antidiabetic activity in Wistar rat model of streptozotocin-induced diabetes assessed as reduction in plasma glucose level at 36 mg/kg, po and dosage repeated for 15 days by GOD-POD method. The data set is classed as functional, organism-based. Also noted: dose 36 mg/kg.
Data set [7] has as its system Rattus norvegicus. Nature of the data set: Antidiabetic activity in overnight fasted Wistar rat assessed as reduction in plasma glucose level at 36 mg/kg, po by oral glucose tolerance test. The data set is classed as functional, organism-based. On the set-up: dose 36 mg/kg. In a few lines:
as §1

Data set [8] relates to Rattus norvegicus. In words: Effect on body weight in Wistar rat model of streptozotocin-induced diabetes at 36 mg/kg, po measured over 15 days. The format is ADME, organism-based. Also noted: dose 36 mg/kg, route oral. Particulars: in vivo, 360 h.

Calls of active or inactive are those of the source. The calls are words filed in the database; no cut-off is given here.

Peroxisome proliferator-activated receptor gamma (Mus musculus), sequence (P37238 whole entry, looked up): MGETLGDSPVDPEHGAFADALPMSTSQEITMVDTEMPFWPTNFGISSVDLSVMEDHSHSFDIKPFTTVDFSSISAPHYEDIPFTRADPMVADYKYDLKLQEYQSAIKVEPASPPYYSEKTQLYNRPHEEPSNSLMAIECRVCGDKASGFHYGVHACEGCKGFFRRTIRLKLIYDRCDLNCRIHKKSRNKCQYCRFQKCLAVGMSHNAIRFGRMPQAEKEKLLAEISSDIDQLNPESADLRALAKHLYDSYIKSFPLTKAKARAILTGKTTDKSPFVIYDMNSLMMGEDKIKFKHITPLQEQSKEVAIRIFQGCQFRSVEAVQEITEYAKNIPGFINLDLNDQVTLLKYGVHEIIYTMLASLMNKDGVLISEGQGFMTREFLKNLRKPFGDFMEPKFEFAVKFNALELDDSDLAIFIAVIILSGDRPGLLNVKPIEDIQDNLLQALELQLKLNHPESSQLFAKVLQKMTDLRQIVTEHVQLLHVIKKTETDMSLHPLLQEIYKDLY

As for `CN(C)c1ccc(C2CC(c3cccs3)=NN2c2ccc(S(=O)(=O)NC(=S)NCc3ccccc3)cc2)cc1` (stereo not drawn), the outcome in data set [1] was inactive. Further, the Activity result in the data set on Rattus norvegicus [2] is “Non-toxic”. In the data set on Rattus norvegicus [3], the inhibition result was “Active”.
On to `Cc1ccccc1NC(=O)NS(=O)(=O)c1ccc(N2N=C(c3cccs3)CC2c2ccccc2)cc1` (stereo not drawn), for which the inhibition result in the data set on Rattus norvegicus [4] and in the data set with Rattus norvegicus [3] was “Active” throughout. Moreover, in the data set on 3T3-L1, the “fold change (FC)” value is recorded as 0.95. Besides, the result in data set [1] was inactive. For the same molecule, the Activity entry in the data set with Rattus norvegicus [2] is “Non-toxic”.
As for `Cc1ccc(C2CC(c3cccs3)=NN2c2ccc(S(=O)(=O)NC(=O)Nc3ccccc3C)cc2)s1` (stereo not drawn), the Activity result with Rattus norvegicus [2] is “Non-toxic”.
For `O=C(NCc1ccccc1)NS(=O)(=O)c1ccc(N2N=C(c3cccs3)CC2c2cccs2)cc1` (stereo not drawn), the result in data set [1] was inactive. For the same molecule, the Activity entry in the data set on Rattus norvegicus [2] is listed as “Non-toxic”. Also, the inhibition entry in the data set on Rattus norvegicus [3] was “Active”.
Regarding `Cc1ccc(NC(=O)NS(=O)(=O)c2ccc(N3N=C(c4cccs4)CC3c3cccs3)cc2)cc1` (stereo not drawn), the outcome in data set [1] was inactive. In the data set with Rattus norvegicus [2], the Activity result is “Non-toxic”. Also, the inhibition entry with Rattus norvegicus [3] is “Active”.
For `Cc1ccc(NC(=O)NS(=O)(=O)c2ccc(N3N=C(c4cccs4)CC3c3ccccc3)cc2)cc1` (stereo not drawn), the inhibition entry in the data set on Rattus norvegicus [4] and with Rattus norvegicus [3] was “Active” in each case. The result in data set [1] was inactive.
For `CN(C)c1ccc(C2CC(c3cccs3)=NN2c2ccc(S(=O)(=O)NC(=O)NCc3ccccc3)cc2)cc1` (stereo not drawn), the Activity entry in the data set on Rattus norvegicus [5] is “Toxic”. Besides, in data set [1], the outcome was inactive. Further, in the data set with Rattus norvegicus [3], the inhibition result was “Active”.
Regarding `Cc1ccc(C2CC(c3cccs3)=NN2c2ccc(S(=O)(=O)NC(=O)NCc3ccccc3)cc2)s1` (stereo not drawn), the result in data set [1] was inactive. Moreover, in the data set with Rattus norvegicus [2], the Activity entry was “Non-toxic”. Also, the inhibition entry with Rattus norvegicus [3] is “Active”.
In the case of `CCCCNC(=O)NS(=O)(=O)c1ccc(N2N=C(c3cccs3)CC2c2ccccc2)cc1` (stereo not drawn), in the data set with Rattus norvegicus [5], the Activity entry was “Toxic”. Moreover, the inhibition result in the data set on Rattus norvegicus [4] and with Rattus norvegicus [3] was “Active” each time. Further, the outcome in data set [1] was inactive.
For the molecule `COc1ccc(C2CC(c3cccs3)=NN2c2ccc(S(=O)(=O)NC(=O)Nc3ccc(C)cc3)cc2)cc1` (stereo not drawn), the outcome in data set [1] was inactive. Moreover, the Activity entry in the data set on Rattus norvegicus [2] was “Non-toxic”. In addition, the inhibition entry in the data set on Rattus norvegicus [3] is “Active”.
With `COc1ccc(NC(=O)NS(=O)(=O)c2ccc(N3N=C(c4cccs4)CC3c3ccccc3)cc2)cc1` (stereo not drawn), the inhibition result in the data set with Rattus norvegicus [4] and in the data set on Rattus norvegicus [3] was “Active” each time. Besides, the outcome in data set [1] was inactive. Moreover, in the data set on Rattus norvegicus [2], the Activity result is recorded as “Non-toxic”.
As for `CCCCNC(=O)NS(=O)(=O)c1ccc(N2N=C(c3cccs3)CC2c2cccs2)cc1` (stereo not drawn), in the data set on Rattus norvegicus [5], the Activity result is on record as “Toxic”. For the same molecule, the result in [1] was inactive. Moreover, in the data set with Rattus norvegicus [3], the inhibition result was “Active”.
With `O=C(NCc1ccccc1)NS(=O)(=O)c1ccc(N2N=C(c3cccs3)CC2c2ccccc2)cc1` (stereo not drawn), the inhibition result in the data set with Rattus norvegicus [4] and with Rattus norvegicus [3] was “Active” in each case. In [1], the outcome was inactive. Further, the Activity result with Rattus norvegicus [2] was “Non-toxic”.
For the molecule `COc1ccc(NC(=O)NS(=O)(=O)c2ccc(N3N=C(c4cccs4)CC3c3cccs3)cc2)cc1` (stereo not drawn), the inhibition result in the data set with Rattus norvegicus [4] and in the data set with Rattus norvegicus [3] was “Active” throughout. In data set [1], the result was inactive. In addition, in the data set with Rattus norvegicus [2], the Activity entry was “Non-toxic”.
As to `CN(CCOc1ccc(CC2SC(=O)NC2=O)cc1)c1ccccn1` (stereo not drawn) [ROSIGLITAZONE], the inhibition entry in the data set with Rattus norvegicus [6] and in the data set on Rattus norvegicus [7] was “Active” throughout. Besides, the “fold change (FC)” value with 3T3-L1 worked out at 1.5. Further, the Activity entry with Rattus norvegicus [8] was “Toxic”.
`Cc1ccc(NC(=O)NS(=O)(=O)c2ccc(N3N=C(c4cccs4)CC3c3ccc(N(C)C)cc3)cc2)cc1` (stereo not drawn): the result in data set [1] was inactive. Besides, the Activity entry in the data set with Rattus norvegicus [2] is recorded as “Non-toxic”. In addition, the inhibition result in the data set with Rattus norvegicus [3] was “Active”.
For `COc1ccc(Cl)cc1C(=O)NCCc1ccc(S(=O)(=O)NC(=O)NC2CCCCC2)cc1` [GLYBURIDE], the Activity result in the data set with Rattus norvegicus [5] is “Toxic”. Besides, the inhibition entry with Rattus norvegicus [4] and in the data set with Rattus norvegicus [3] was “Active” in each case. In the data set with 3T3-L1, the “fold change (FC)” value was found to be 1. The result in [1] was inactive.
